Assay results from ChEMBL document CHEMBL4368894, “Fluorine substituted methoxyphenylalkyl amides as potent melatonin receptor agonists” (Medchemcomm, 2019).
Activity calls are given as the source filed them. The rule behind the calls is not given here.

Legend:
[1] = target: T1, Melatonin receptor type 1C (Xenopus laevis, UniProt P49219); assay: Agonist activity at Melatonin receptor type 1C in Xenopus laevis melanophores assessed as induction of pigment aggregation response by microtiter plate reader based absorbance detection assay
T1 sequence (P49219 whole entry): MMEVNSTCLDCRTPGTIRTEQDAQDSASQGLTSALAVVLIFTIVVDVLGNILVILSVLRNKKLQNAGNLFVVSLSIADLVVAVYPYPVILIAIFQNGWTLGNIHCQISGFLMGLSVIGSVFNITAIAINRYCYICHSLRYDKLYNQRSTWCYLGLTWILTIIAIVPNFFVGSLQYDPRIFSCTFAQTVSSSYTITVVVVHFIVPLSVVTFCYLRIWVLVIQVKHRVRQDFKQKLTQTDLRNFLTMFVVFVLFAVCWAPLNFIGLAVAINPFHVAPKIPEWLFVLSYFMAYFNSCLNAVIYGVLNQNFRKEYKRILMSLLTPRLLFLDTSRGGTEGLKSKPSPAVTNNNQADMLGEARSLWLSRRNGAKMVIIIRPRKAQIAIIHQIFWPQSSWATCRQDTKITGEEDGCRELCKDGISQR
Outline: (§1)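 Cultured melanophores (about 6-8 x 10³ per well) switched to 0.7 x L-15 medium with 1 mg·mL⁻¹ bovine albumin 1 h before concentration-response runs, in which pigment stays dispersed. Aggregation read as absorbance at 630 nm before and after drug, expressed as fractional change 1-(A_f/A_i). Drugs diluted fresh from 10⁻² M methanol or DMSO stocks; final solvent at most 1% v/v.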

[2] = target: T2, Melatonin receptor type 1C (Xenopus laevis) (UniProt P49219); assay: Agonist activity at Melatonin receptor type 1C in Xenopus laevis melanophores assessed as induction of pigment aggregation response by microtiter plate reader based absorbance detection assay relative to melatonin; outline: as §1
T2 sequence (whole entry): T1 sequence (P49219 whole entry)

[3] = target: T2, Melatonin receptor type 1C (Xenopus laevis); assay: Antagonist activity at Melatonin receptor type 1C in Xenopus laevis melanophores assessed as inhibition of melatonin-induced pigment aggregation response up to 10^-4M pre-incubated 60 mins before melatonin addition by microtiter plate reader based absorbance detection assay
[4] = target: T2, Melatonin receptor type 1C (Xenopus laevis); assay: Antagonist activity at Melatonin receptor type 1C in Xenopus laevis melanophores assessed as inhibition of melatonin-induced pigment aggregation response pre-incubated 60 mins before melatonin addition by microtiter plate reader based absorbance detection assay; design: concentration or dose not given beside the values
Outline: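 Melanophores pre-equilibrated 1 h in 0.7 x L-15 medium containing 1 mg·mL⁻¹ bovine albumin. Antagonist (10⁻⁵ M) added 60 min ahead of melatonin, and melatonin concentration-response curves run with and without it. Pigment aggregation read as 630 nm absorbance change, 1-(A_f/A_i). pK_B taken as log(concentration ratio – 1) – log[antagonist]. Solvent at most 1% v/v.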

Q: Which EC50 [1] does the source give for `CCCC(=O)NCCCc1ccc(F)c(OC)c1` here?
A: 0.891 nM

Q: What about the Efficacy [2] of the same molecule?
A: 89%

Q: And the inhibition [3]?
A: inactive

Q: How did the EC50 [1] turn out when `COc1ccc(CCCNC(C)=O)cc1F` was run?
A: 1820 nM

Q: And the Efficacy [2]?
A: 79%

Q: What about the inhibition [3] of the same molecule?
A: inactive

Q: Which results are given for `CCCC(=O)NCC(C)(C)c1cc(OC)ccc1F`?
A: EC50 [1]: 97.7 nM; Efficacy [2]: 100%; inhibition [3]: inactive

Q: `CCC(=O)NCC(C)(C)c1cc(OC)ccc1F` was tested. Which EC50 [1] did it give?
A: 269 nM

Q: What about the Efficacy [2] of the same molecule?
A: 100%

Q: What about the inhibition [3] of the same molecule?
A: inactive

Q: How did the EC50 [1] turn out when `COc1cc(CCCNC(C)=O)ccc1F` was run?
A: 3.89 nM

Q: What about the Efficacy [2] of the same molecule?
A: 92%

Q: What about the inhibition [3] of the same molecule?
A: inactive

Q: Which EC50 [1] does the source give for `CCC(=O)NCCCc1ccc(F)c(OC)c1` here?
A: 1.1 nM

Q: And the Efficacy [2]?
A: 89%

Q: What about the inhibition [3] of the same molecule?
A: inactive

Q: What does the source list for `COc1cc(C(C)(C)CNC(C)=O)ccc1F`?
A: EC50 [1]: 1.82 nM; Efficacy [2]: 100%; inhibition [3]: inactive

Q: Which results are given for `COc1ccc(F)c(C(C)(C)CNC(C)=O)c1`?
A: EC50 [1]: 182 nM; Efficacy [2]: 100%; inhibition [3]: inactive

Q: For `CCCC(=O)NC(C)Cc1ccc(F)c(OC)c1` (stereo not drawn), which EC50 [1] is on record?
A: 105 nM

Q: And the Efficacy [2]?
A: 89%

Q: And the inhibition [3]?
A: inactive

Q: For `CCC(=O)NCCc1ccc(OC)c(F)c1`, which EC50 [1] is on record?
A: 1350 nM

Q: What about the Efficacy [2] of the same molecule?
A: 80%

Q: And the inhibition [3]?
A: inactive

Q: For `CCCC(=O)NCCc1cc(OC)ccc1F`, which EC50 [1] is on record?
A: 251 nM

Q: What about the Efficacy [2] of the same molecule?
A: 100%

Q: What about the inhibition [3] of the same molecule?
A: inactive

Q: Which EC50 [1] does the source give for `CCCC(=O)NCc1ccc(F)c(OC)c1` here?
A: 2510 nM

Q: And the Efficacy [2]?
A: 75%

Q: What about the inhibition [3] of the same molecule?
A: inactive

Q: How did the EC50 [1] turn out when `CCCC(=O)NCC(C)(C)c1ccc(OC)c(F)c1` was run?
A: 79.4 nM

Q: And the Efficacy [2]?
A: 100%

Q: And the inhibition [3]?
A: inactive

Q: Which results are given for `CCCC(=O)NCc1cc(OC)ccc1F`?
A: EC50 [1]: 1350 nM; inhibition [4]: 44%; Efficacy [2]: 43%

Q: What does the source list for `CCC(=O)NCCc1ccc(F)c(OC)c1`?
A: EC50 [1]: 85.1 nM; Efficacy [2]: 100%; inhibition [3]: inactive

Q: For `COc1cc(CNC(C)=O)ccc1F`, which EC50 [1] is on record?
A: 2090 nM

Q: What about the Efficacy [2] of the same molecule?
A: 83%

Q: And the inhibition [3]?
A: inactive

Q: Which EC50 [1] does the source give for `CCC(=O)NCCc1cc(OC)ccc1F` here?
A: 794 nM

Q: And the Efficacy [2]?
A: 100%

Q: What about the inhibition [3] of the same molecule?
A: inactive

Q: With `COc1ccc(F)c(CCNC(C)=O)c1` as the molecule, how does the EC50 [1] read?
A: 2450 nM

Q: What about the Efficacy [2] of the same molecule?
A: 100%

Q: And the inhibition [3]?
A: inactive

Q: Which results are given for `CCC(=O)NCC(C)(C)c1ccc(OC)c(F)c1`?
A: EC50 [1]: 93.3 nM; Efficacy [2]: 100%; inhibition [3]: inactive

Q: `CCCC(=O)NCC(C)(C)c1ccc(F)c(OC)c1` was tested. Which EC50 [1] did it give?
A: 0.0229 nM

Q: And the Efficacy [2]?
A: 100%

Q: What about the inhibition [3] of the same molecule?
A: inactive

Q: What does the source list for `CCCC(=O)NCCCc1ccc(OC)c(F)c1`?
A: EC50 [1]: 417 nM; inhibition [4]: 19%; Efficacy [2]: 73%

Q: Which EC50 [1] does the source give for `COc1ccc(C(C)(C)CNC(C)=O)cc1F` here?
A: 81.3 nM

Q: What about the Efficacy [2] of the same molecule?
A: 100%

Q: And the inhibition [3]?
A: inactive

Q: For `CCC(=O)NCCCc1cc(OC)ccc1F`, which EC50 [1] is on record?
A: 3.72 nM

Q: What about the Efficacy [2] of the same molecule?
A: 100%

Q: What about the inhibition [3] of the same molecule?
A: inactive

Q: `CCC(=O)NCc1ccc(OC)c(F)c1` was tested. Which EC50 [1] did it give?
A: 1050 nM

Q: And the inhibition [4]?
A: 24%

Q: What about the Efficacy [2] of the same molecule?
A: 51%

Q: Which results are given for `COc1ccc(CCNC(C)=O)cc1F`?
A: EC50 [1]: 2400 nM; Efficacy [2]: 80%; inhibition [3]: inactive

Q: For `CCCC(=O)NCCc1ccc(OC)c(F)c1`, which EC50 [1] is on record?
A: 1200 nM

Q: And the inhibition [4]?
A: 48%

Q: And the Efficacy [2]?
A: 52%

Q: With `COc1ccc(F)c(CCCNC(C)=O)c1` as the molecule, how does the EC50 [1] read?
A: 20.4 nM

Q: What about the Efficacy [2] of the same molecule?
A: 100%

Q: What about the inhibition [3] of the same molecule?
A: inactive

Q: For `CCC(=O)NCC(C)(C)c1ccc(F)c(OC)c1`, which EC50 [1] is on record?
A: 0.537 nM

Q: And the Efficacy [2]?
A: 100%

Q: And the inhibition [3]?
A: inactive

Q: Which EC50 [1] does the source give for `COc1cc(CCNC(C)=O)ccc1F` here?
A: 275 nM

Q: What about the Efficacy [2] of the same molecule?
A: 100%

Q: What about the inhibition [3] of the same molecule?
A: inactive

Q: Which EC50 [1] does the source give for `COc1ccc(F)c(CNC(C)=O)c1` here?
A: 1950 nM

Q: And the Efficacy [2]?
A: 100%

Q: And the inhibition [3]?
A: inactive

Q: Which results are given for `CCCC(=O)NCc1ccc(OC)c(F)c1`?
A: EC50 [1]: 661 nM; inhibition [4]: 37%; Efficacy [2]: 57%

Q: Which EC50 [1] does the source give for `COc1ccc2[nH]cc(CCNC(C)=O)c2c1` [MELATONIN] here?
A: 0.123 nM

Q: How did the EC50 [1] turn out when `CCCC(=O)NCCCc1cc(OC)ccc1F` was run?
A: 9.55 nM

Q: What about the Efficacy [2] of the same molecule?
A: 100%

Q: And the inhibition [3]?
A: inactive

Q: How did the EC50 [1] turn out when `CCCC(=O)NCCc1ccc(F)c(OC)c1` was run?
A: 66.1 nM

Q: And the Efficacy [2]?
A: 100%

Q: And the inhibition [3]?
A: inactive

Q: How did the inhibition [4] turn out when `CC(=O)NCCc1c(Cc2ccccc2)[nH]c2ccccc12` was run?
A: 100%

Q: With `CCC(=O)NCCCc1ccc(OC)c(F)c1` as the molecule, how does the EC50 [1] read?
A: 871 nM

Q: And the inhibition [4]?
A: 8%

Q: And the Efficacy [2]?
A: 78%

Q: How did the EC50 [1] turn out when `CCC(=O)NCc1cc(OC)ccc1F` was run?
A: 2400 nM

Q: What about the inhibition [4] of the same molecule?
A: 23%

Q: What about the Efficacy [2] of the same molecule?
A: 69%

Q: For `COc1ccc(CNC(C)=O)cc1F`, which EC50 [1] is on record?
A: 1510 nM

Q: And the Efficacy [2]?
A: 77%

Q: What about the inhibition [3] of the same molecule?
A: inactive

Q: With `CCC(=O)NCc1ccc(F)c(OC)c1` as the molecule, how does the EC50 [1] read?
A: 2880 nM

Q: What about the Efficacy [2] of the same molecule?
A: 86%

Q: What about the inhibition [3] of the same molecule?
A: inactive
